Experimental data reported in PMC4203514 (Autophagy, 2014).
“Also recorded” adds a separate entry of the source. Read-outs that look alike come from different tables or passages of the source.

What was measured:
[1] = tested on: peripheral blood mononuclear cells; assay: PK-PD CART analysis of HCQ peak concentration versus AV accumulation in PBMC; type: in vivo, human
Outline: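 Exploratory classification and regression trees analysis used 26 patients with complete PK and PD data. The target was change in PBMC AV count from baseline to 2 wk. Predictors were Cmin, Cmax and AUC, taken from model-simulated individual blood profiles. The PK-PD relationship was also examined after 4 wk of combined therapy. The Cmax threshold was tested by Kruskal-Wallis (medians) and Kolmogorov-Smirnov two-sample tests.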

[2] = tested on: patients with advanced solid tumors; type: in vivo, human
Outline: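 Open-label single-institution 3 + 3 escalation of the oral test compound only, starting at 200 mg daily, split twice daily about 12 h apart above 200 mg, up to 1200 mg. A 14 d monotherapy run-in preceded an oral alkylating agent at 150 mg/m2 daily for 7 of 14 d, in 28 d cycles. DLT was any at least possibly related grade ≥ 3 event in the first 6 wk. MTD was ≤ 1/6 patients with DLT.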

[3] = tested on: patients with rheumatoid arthritis; settings: 1200 mg/d HCQ (600 mg twice daily), after 6 wk; cited from earlier work
[4] = tested on: patients with advanced solid tumors; assay: Treatment-related adverse events by grade; type: in vivo, human
Outline: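 Patients who took at least one dose of the oral test compound, given with a dose-intense oral alkylating agent, were evaluable for toxicity. Adverse events were graded by NCI Common Toxicity Criteria v3.0, and haematological toxicities were attributed to the alkylating agent. Complete blood counts were done weekly for the first 6 wk and biweekly thereafter. Treatment ran in 28 d cycles.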

CCN(CCO)CCCC(C)Nc1ccnc2cc(Cl)ccc12 (centres unmarked) [HCQ, hydroxychloroquine]
Threshold HCQ Cmax that correlated with AV accumulation (CART) ([1]; after 2 wk of single agent HCQ, 26 patients): 1554 ng/mL
Threshold HCQ Cmax for AV change (CART) ([1]; baseline to 4 wk of combined therapy (TMZ + HCQ), 21 patients): 856 ng/mL
Median AV change from baseline to 2 wk ([1]; patients with Cmax above 1554 ng/mL (n = 18), IQR -0.45, 1.37): 0.89
Median AV change from baseline to 2 wk ([1]; patients with Cmax below 1554 ng/mL (n = 8), IQR −1.35, 0.03): −0.21
Maximum tolerated dose (MTD) ([2]; HCQ up to 1200 mg/d combined with dose-intense TMZ 150 mg/m^2 daily for 7/14 d): No maximal tolerated dose; also recorded: not reached
Recommended phase II dose (RPTD) ([2]; combined with dose-intense TMZ, dose level 5): 600 mg twice daily
Dose-limiting toxicity ([2]; dose level 1 (HCQ 200 mg/day), three patients): no dose-limiting toxicity (DLT) was observed
Dose-limiting toxicity ([2]; dose level 2 (HCQ 400 mg/day)): no DLT observed
Serious adverse event ([2]; dose level 3 (HCQ 400 mg twice daily), patient on sotalol, within 8 d, attributed to dehydration and not to the study drug): third-degree heart block
Dose-limiting toxicity ([2]; dose level 4 (HCQ 1000 mg/day), none in 3 additional patients): one grade 3 rash
Dose-limiting toxicity ([2]; dose level 5 (HCQ 1200 mg/d), first cycle, none in expanded cohort): one patient experienced grade 3 nausea and vomiting
Dose-limiting toxicity as a single agent [3]: dose-limiting nausea
Abdominal fullness G1/G2 ([4]; All patients, HCQ with TMZ): 2 (6) No. (%)
Abdominal pain G1/G2 ([4]; All patients, HCQ with TMZ): 2 (6) No. (%)
Anemia G1/G2 ([4]; All patients, HCQ with TMZ): 1 (3) No. (%)
Anemia G3/G4 ([4]; All patients, HCQ with TMZ): 1 (3) No. (%)
Anorexia G1/G2 ([4]; All patients, HCQ with TMZ): 13 (35) No. (%)
Bradycardia G1/G2 ([4]; All patients, HCQ with TMZ): 2 (6) No. (%)
Constipation G1/G2 ([4]; All patients, HCQ with TMZ): 8 (22) No. (%)
Diarrhea G1/G2 ([4]; All patients, HCQ with TMZ): 9 (24) No. (%)
Dizziness G1/G2 ([4]; All patients, HCQ with TMZ): 2 (6) No. (%)
Dyspepsia G1/G2 ([4]; All patients, HCQ with TMZ): 2 (6) No. (%)
Headaches G1/G2 ([4]; All patients, HCQ with TMZ): 3 (8) No. (%)
Hypotension G1/G2 ([4]; All patients, HCQ with TMZ): 3 (8) No. (%)
Leukopenia G3/G4 ([4]; All patients, HCQ with TMZ): 1 (3) No. (%)
Lymphopenia G1/G2 ([4]; All patients, HCQ with TMZ): 5 (14) No. (%)
Lymphopenia G3/G4 ([4]; All patients, HCQ with TMZ): 5 No. (%)
Myalgias G1/G2 ([4]; All patients, HCQ with TMZ): 2 (6) No. (%)
Nausea G1/G2 ([4]; All patients, HCQ with TMZ): 24 (65) No. (%)
Nausea G3/G4 ([4]; All patients, HCQ with TMZ): 1 (3) No. (%)
Neutropenia G3/G4 ([4]; All patients, HCQ with TMZ): 2 (6) No. (%)
Pruritus G1/G2 ([4]; All patients, HCQ with TMZ): 4 (12) No. (%)
Rash G1/G2 ([4]; All patients, HCQ with TMZ): 3 (8) No. (%)
Rash G3/G4 ([4]; All patients, HCQ with TMZ): 1 (3) No. (%)
Taste change G1/G2 ([4]; All patients, HCQ with TMZ): 2 (6) No. (%)
Thrombocytopenia G1/G2 ([4]; All patients, HCQ with TMZ): 5 (14) No. (%)
Thrombocytopenia G3/G4 ([4]; All patients, HCQ with TMZ): 2 (6) No. (%)
Vomiting G3/G4 ([4]; All patients, HCQ with TMZ): 1 (3) No. (%)
Abdominal fullness G1/G2 ([4]; HCQ 200 mg (n = 3) with TMZ): 1 (33) No. (%)
Anorexia G1/G2 ([4]; HCQ 200 mg (n = 3) with TMZ): 1 (33) No. (%)
Constipation G1/G2 ([4]; HCQ 200 mg (n = 3) with TMZ): 1 (33) No. (%)
Fatigue G1/G2 ([4]; HCQ 200 mg (n = 3) with TMZ): 1 (33) No. (%)
Lymphopenia G1/G2 ([4]; HCQ 200 mg (n = 3) with TMZ): 1 (33) No. (%)
Lymphopenia G3/G4 ([4]; HCQ 200 mg (n = 3) with TMZ): 1 (33) No. (%)
Nausea G1/G2 ([4]; HCQ 200 mg (n = 3) with TMZ): 1 (33) No. (%)
Vomiting G1/G2 ([4]; HCQ 200 mg (n = 3) with TMZ): 1 (33) No. (%)
Abdominal fullness G1/G2 ([4]; HCQ 400 mg (n = 4) with TMZ): 1 (25) No. (%)
Anorexia G1/G2 ([4]; HCQ 400 mg (n = 4) with TMZ): 1 (25) No. (%)
Diarrhea G1/G2 ([4]; HCQ 400 mg (n = 4) with TMZ): 1 (25) No. (%)
Fatigue G1/G2 ([4]; HCQ 400 mg (n = 4) with TMZ): 2 (50) No. (%)
Hypotension G1/G2 ([4]; HCQ 400 mg (n = 4) with TMZ): 1 (25) No. (%)
Lymphopenia G3/G4 ([4]; HCQ 400 mg (n = 4) with TMZ): 2 (50) No. (%)
Myalgias G1/G2 ([4]; HCQ 400 mg (n = 4) with TMZ): 1 (25) No. (%)
Nausea G1/G2 ([4]; HCQ 400 mg (n = 4) with TMZ): 4 (100) No. (%)
Thrombocytopenia G1/G2 ([4]; HCQ 400 mg (n = 4) with TMZ): 1 (25) No. (%)
Vomiting G1/G2 ([4]; HCQ 400 mg (n = 4) with TMZ): 3 (75) No. (%)
Anorexia G1/G2 ([4]; HCQ 800 mg (n = 15) with TMZ): 5 (33) No. (%)
Constipation G1/G2 ([4]; HCQ 800 mg (n = 15) with TMZ): 4 (27) No. (%)
Diarrhea G1/G2 ([4]; HCQ 800 mg (n = 15) with TMZ): 2 (13) No. (%)
